Data reported in article PMC2848690 (Journal of medicinal chemistry, 2010).

Key:
[1] = cited from earlier work
[2] = target: recombinant wild type human BCA2 (Homo sapiens, UniProt Q9Y4L5); experiment: Recombinant BCA2 autoubiquitination assay; type: biochemical; details: 50 μM compound, 30 min preincubation
Procedure, shortened: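 Test compound stocks (10 mM in DMSO) were diluted in reaction buffer and preincubated with 10 ng recombinant His-BCA2 (final 5 or 50 μM) for 30 min at room temperature. ATP (20 mM stock), ubiquitin (1 μg), rabbit E1 (20 ng) and human UbcH5b (20 ng) were added in Tris-HCl pH 8.0/DTT/MgCl2 buffer. Reactions ran 1 h at 30 °C, then SDS-PAGE and anti-ubiquitin immunoblot.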

MCF-7 cells [3] = experiment: Zinc chloride rescue of growth inhibition, MTT assay in MCF-7; type: cell-based, human; details: for Growth inhibitory activity in presence of zinc chloride: compound at its IC50, ZnCl2 600 nM to 75 μM, 5 days, MCF-7
MCF-7 cells [4] = experiment: MTT proliferation assay, MCF-7; type: cell-based, human; details: for Mean IC50 ±SD in MCF-7: MTT assay, 72 hour drug exposure (footnote a), BCA2 +ve, ER +ve, three independent experiments; for IC100 (100% growth inhibitory concentration) in MCF-7: delineated from MTT growth curves
Procedure, shortened: (§1)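 Exponentially growing cells were kept in RPMI 1640 with 10% heat-inactivated FBS at 37 °C and 5% CO2. They were dosed with test compound from 0.00001 to 10 μM and read by MTT. Each compound was tested in triplicate. Active compounds had three independent experiments, reported as mean ± SD. IC50 and IC100 were read from growth curves.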

BCA2 = BCA2 (Homo sapiens, UniProt Q9Y4L5); experiment: Endogenous BCA2 protein stability in MCF-7 cells; type: cell-based; details: 16 hrs exposure at IC100 concentration, compound alone
BCA2, sequence (Q9Y4L5 whole entry): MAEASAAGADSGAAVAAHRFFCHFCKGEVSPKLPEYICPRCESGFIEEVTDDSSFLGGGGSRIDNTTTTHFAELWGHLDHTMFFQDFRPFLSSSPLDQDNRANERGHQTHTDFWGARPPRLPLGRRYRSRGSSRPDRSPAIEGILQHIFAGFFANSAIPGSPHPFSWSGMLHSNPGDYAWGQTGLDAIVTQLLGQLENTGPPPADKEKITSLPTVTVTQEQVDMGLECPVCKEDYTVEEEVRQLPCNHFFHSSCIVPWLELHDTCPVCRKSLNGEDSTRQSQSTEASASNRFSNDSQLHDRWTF
Procedure, shortened: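 MCF-7 cells (1×10^6) were seeded and grown overnight, then exposed for 16 h to test compound alone, or with cycloheximide (100 μM) and/or a proteasome inhibitor (10 μM). DMSO vehicle controls ran for 16 h. Whole-cell lysates were immunoblotted with in-house anti-BCA2 antibodies, using beta-actin as the loading control.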

T47D cells = experiment: MTT proliferation assay, T47D; type: cell-based, human; details: 72 hour drug exposure (footnote a), BCA2 +ve, ER +ve
Procedure, shortened: as §1

[5] = test system: BCA2 low/− cells (MDA-MB-231 or MCF10A); experiment: MTT assay, BCA2 low/negative cells as a group; type: cell-based, human; details: active if IC50 <10 μM
Procedure, shortened: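 MDA-MB-231 (BCA2 low/−, ER −) was grown in RPMI 1640 with 10% heat-inactivated FBS, and normal MCF10A mammary epithelial cells in MEGM, both at 37 °C and 5% CO2. Exponentially growing cells received test compound at 0.00001–10 μM for 72 h, followed by MTT read-out. IC50 values came from growth curves, with triplicate wells and three independent experiments (mean ± SD).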

[6] = test system: BCA2+ cells (MCF-7, T47D, MDA-MB-231/ER); experiment: MTT assay, BCA2-positive breast cancer cell lines as a group; type: cell-based, human; details: active if IC50 <10 μM
Procedure, shortened: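 MCF-7, T47D and MDA-MB-231/ER (a stable ERα-transfected, G418-selected clone of MDA-MB-231 kept in 1mg/mL G418) were grown in RPMI 1640 with 10% heat-inactivated FBS at 37 °C and 5% CO2. Exponentially growing cells were exposed to test compound at 0.00001–10 μM for 72 h, and growth was read by MTT. IC50 values came from growth curves, with triplicate wells and three independent experiments (mean ± SD).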

ALDH1 = target: T1, ALDH1 (Homo sapiens, UniProt P00352); experiment: ALDH1 inhibition in K562 cells; type: cell-based; details: for ALDH-inhibitory activity (in words): K562 cells, 15 μM
T1 sequence (P00352 2-501 limits assumed): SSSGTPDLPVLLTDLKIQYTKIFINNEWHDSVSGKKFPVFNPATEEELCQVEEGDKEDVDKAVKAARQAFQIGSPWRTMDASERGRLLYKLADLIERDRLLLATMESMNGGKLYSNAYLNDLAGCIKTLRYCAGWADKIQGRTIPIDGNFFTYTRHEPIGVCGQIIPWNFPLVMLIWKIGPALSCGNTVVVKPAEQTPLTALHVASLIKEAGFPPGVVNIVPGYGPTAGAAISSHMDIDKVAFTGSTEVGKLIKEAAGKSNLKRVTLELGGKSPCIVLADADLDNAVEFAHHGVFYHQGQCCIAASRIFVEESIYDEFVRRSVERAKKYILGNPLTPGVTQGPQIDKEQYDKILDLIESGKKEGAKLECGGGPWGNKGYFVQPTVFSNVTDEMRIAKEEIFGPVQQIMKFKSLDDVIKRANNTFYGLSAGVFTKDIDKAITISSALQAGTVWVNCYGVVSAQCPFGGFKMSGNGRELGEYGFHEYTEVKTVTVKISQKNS

MDA-MB-231 cells = experiment: MTT proliferation assay, MDA-MB-231; type: cell-based; details: Homo sapiens, MDA-MB-231, 72 h, read-out: Mean IC50 ±SD in MDA-MB-231
Procedure, shortened: as §1

recombinant wild type human BCA2, sequence (Q9Y4L5 whole entry): as the sequence (Q9Y4L5 whole entry) above

Row | SMILES | Oral bioavailability [1] [%] | Inhibition of autoubiquitination of recombinant BCA2 [2] | Growth inhibitory activity in presence of zinc chloride (MCF-7 cells [3]) | Mean IC50 ±SD in MCF-7 (MCF-7 cells [4]) | IC100 (100% growth inhibitory concentration) in MCF-7 (MCF-7 cells [4]) [µM] | BCA2 protein levels in MCF-7 cells (BCA2) | Mean IC50 ±SD in T47D (T47D cells) | Activity in BCA2 low/− cells [5] | Activity in BCA2+ cells [6] | ALDH-inhibitory activity (in words) (ALDH1) | IC50 (MDA-MB-231 cells) [µM] | ALDH+ K562 cells (%) (ALDH1; compound 15 μM, 45 min at 37 °C) | Effect on the growth of MCF-7 cells (MCF-7 cells [3]; zinc chloride alone)
1 | CCN(CC)C(=S)SSC(=S)N(CC)CC [Compound 1, bis(diethylaminothiocarbonyl)-disulfide, reference compound] | > 80 | abolish the autoubiquitination activity | completely abolished | – | – | – | – | – | – | – | – | – | –
2 | S=C(SSC(=S)N1CCCCC1)N1CCCCC1 [Compound 3a, Bis(piperidinylthiocarbonyl)disulfide] | – | abolish the autoubiquitination activity | completely abolished | submicromolar | 0.25 | marked reduction | submicromolar | – | – | – | – | – | –
3 | S=C(SSC(=S)N1CCCC1)N1CCCC1 [Compound 3c, Bis(pyrrolidinylthiocarbonyl)disulfide] | – | abolish the autoubiquitination activity | – | submicromolar | – | – | submicromolar | – | – | – | – | – | –
4 | C1CN(SSN2CCOCC2)CCO1 [Compound 4, 4,4′-dithiodimorpholine] | – | – | – | – | – | – | – | inactive | inactive | – | – | – | –
5 | CCCCCCSSC(=S)N(CC)CC [Compound 5d, Hexyl diethylcarbamo(dithioperoxo)thioate] | – | abolish the autoubiquitination activity | completely abolished | submicromolar | 1 | marked reduction | submicromolar | inactive | active | lack ALDH-inhibitory activity | – | – | –
6 | CCN(CC)C(=S)SSCCO [Compound 5f, 2-Hydroxyethyl diethylcarbamo(dithioperoxo)thioate] | – | abolish the autoubiquitination activity | – | submicromolar | – | – | submicromolar | inactive | active | lack ALDH-inhibitory activity | > 10 | 36.9 ± 3.15 | –
7 | [Cl-].[Cl-].[Zn+2] [Zinc chloride, zinc (II) chloride] | – | – | – | – | – | – | – | – | – | – | – | – | no effect
